Rev-RRE block – disrupts HIV-1 Rev binding to RRE RNA; P05866; Rev peptide-RRE RNA binding, FRET; inhibition, % at 8 µM; actives 0.79% (n = 97,000);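 active = inhibition above the screen-wide mean plus 3 SD, cut at about 35% in these data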;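 note: 0% = median DMSO wells and 100% = median Neomycin B control wells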
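Test system: Cy5-tagged RRE RNA duplex with fluorescein-tagged Rev peptide; Probe or stimulus: labelled Rev peptide; Schedule: 5 min preincubation and 15 min binding, 25 °C; Signal: FRET fluorescence readout; Evaluation: % inhibition from 671/540 nm acceptor-to-donor ratio, scaled between controls; Control set: DMSO and neomycin B.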
LYP act – increases human PTPN22 phosphatase activity; recombinant LYP, DiFMUP fluorescence; 0 = plate median, 100 = signal doubled; activation, % at 2 µM; actives 0.11% (n = 96,000);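 active = activation at 2 µM above a set limit, the mean plus 5 SD, cut at about 37% in these data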
Target sequence (Q9Y2R2 whole entry, looked up): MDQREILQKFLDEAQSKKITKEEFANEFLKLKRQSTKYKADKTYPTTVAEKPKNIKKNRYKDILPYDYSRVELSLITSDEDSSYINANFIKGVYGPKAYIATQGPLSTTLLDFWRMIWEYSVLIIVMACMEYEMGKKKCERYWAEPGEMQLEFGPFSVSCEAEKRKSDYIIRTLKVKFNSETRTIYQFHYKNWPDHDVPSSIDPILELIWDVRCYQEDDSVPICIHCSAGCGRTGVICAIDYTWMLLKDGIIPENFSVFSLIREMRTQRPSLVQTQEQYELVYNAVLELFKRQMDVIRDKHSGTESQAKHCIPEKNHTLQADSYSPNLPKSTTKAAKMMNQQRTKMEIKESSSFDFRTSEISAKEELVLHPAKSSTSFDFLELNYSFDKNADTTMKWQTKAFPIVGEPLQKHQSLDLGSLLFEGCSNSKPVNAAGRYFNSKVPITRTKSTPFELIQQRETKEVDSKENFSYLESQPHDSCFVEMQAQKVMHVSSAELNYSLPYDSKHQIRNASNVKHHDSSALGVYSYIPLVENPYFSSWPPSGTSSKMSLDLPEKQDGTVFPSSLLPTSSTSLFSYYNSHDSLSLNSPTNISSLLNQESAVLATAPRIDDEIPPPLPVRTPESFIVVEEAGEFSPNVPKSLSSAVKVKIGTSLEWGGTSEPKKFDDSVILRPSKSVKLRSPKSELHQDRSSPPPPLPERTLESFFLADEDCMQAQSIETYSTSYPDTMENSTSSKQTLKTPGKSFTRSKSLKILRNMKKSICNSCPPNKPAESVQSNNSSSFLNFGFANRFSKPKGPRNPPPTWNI
Pyk2 oligo antag – Pyk2 (human) oligomerization antagonism; actives 0.83% (n = 99,000); Q293 cells, Pyk2 FERM NanoBiT luminescence; hits give low values; AID 1347419; z-score (the deposit names both 25 µM and 10 µM); Q14289;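 active = Z-score of -3 or lower, scaled per plate to the spread of control and sample wells; inactive = z-score above -3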;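 note: negative z-score means lost luminescence so less FERM oligomerization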
PTPN22 inh 2 – blocks human PTPN22 phosphatase activity. Q9Y2R2. actives 0.21% (n = 96,000). inhibition, % at 2 µM. AID 640. recombinant LYP catalytic domain, DiFMUP fluorescence;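 active = inhibition at 2 µM at or above a set limit, the screen mean plus 3 SD, cut at about 24% in these data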;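 note: 0% = DMSO with enzyme and 100% = enzyme fully blocked by orthovanadate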
Numbers without * were called inactive; · = no result given; [ ] = another dose, or the depositor's remark. Only some compounds are listed: those with a hit (about 1.8% of all), similar ones and a draw of the others.

SMILES	Rev-RRE block	LYP act	Pyk2 oligo antag	PTPN22 inh 2
Clc1ccc2[nH]cc(-c3nnnn3-c3ccc4ccccc4c3)c2c1	11	6	-3.2*	-8
CC(C)Oc1ccc(C2C(C(=O)c3ccco3)=C(O)C(=O)N2CCCN(C)C)cc1 (configuration not stated)	4	4	·	-5
CCN1CCc2c(sc(N)c2C#N)C1	69*	-6	-0.7	6
COc1ccc(C2C(C#N)=C(N)SC(N)=C2C#N)cc1OC	110*[fluorescence artefact?]	8	1.1	-6
c1ccc2c(c1)CCCN2Cc1nnnn1CC1CCCO1 (configuration not stated)	55*	7	0.72	-12
CCCCn1nc(-c2ccccc2)c2nc3ccccc3nc21	97*[fluorescence artefact?]	-7	·	11
CC1CCCC(n2c(=S)[nH]c3ccccc3c2=O)C1C (configuration not stated)	3	-8	-0.55	5
CCCCOC(=O)n1c(=O)oc2cc(S(=O)(=O)N3CCCCC3)ccc21	2	7	-3.1*	-11
O=S(=O)(c1ccccc1F)N(Cc1ccco1)Cc1nnc(-c2ccccc2Br)o1	10	-6	0.89	7
CC(C)C(=O)N1C2CCC1CC(O)(c1ccc(F)cc1)C2 (configuration not stated)	6	-7	0.93	7
CCC(C)(C)n1nnnc1C(c1ccncc1)N1CCC(Cc2ccccc2)CC1 (configuration not stated)	0	8	-3.1*	-6
Cn1c(=O)c2c(nc(NCc3ccco3)n2C)n(C)c1=O	5	-6	0.53	2
Cc1cc(C)n(-c2nc(SCCN(C)C)c3c4c(sc3n2)COC(C)(C)C4)n1	4	5	0.39	0
O=C(OCC1OC(n2cnc3c(N(C(=O)c4ccccc4)C(=O)c4ccccc4)ncnc32)C(O)C1F)c1ccccc1 (configuration not stated)	5	-59	-0.3	60*
FC(F)(F)c1cnc(Sc2nnc(-c3cccs3)n2CC2CCCO2)c(Cl)c1 (configuration not stated)	-4	3	0.45	-4
COc1cc(N2CCCC2)c(OC)cc1/C=C(/C#N)c1ccc(Br)cc1	114*[fluorescence artefact?]	4	-2.1	-4
NC(=O)c1ccccc1N/C=C/C(=O)c1cccs1	6	·	-0.89	·
COC(=O)c1ccccc1NC1=C/C(=N\S(=O)(=O)c2cccs2)c2ccccc2C1=O	3	-1	-5*	2
COc1ccccc1-n1c(SCC(=O)NC2CCCC2)nc2cccnc21	5	3	-0.49	-5
O=c1[nH]c2cc3c(cc2cc1CN(CCc1ccccc1)Cc1nnnn1CC1CCCO1)OCO3 (configuration not stated)	41*	-6	-0.2	7
c1ccc(CCn2nnnc2CN2CCCc3ccccc32)cc1	29	3	4.3	1
CCOC(=O)C1=C(C)NC(=O)C(C(N)=O)C1c1ccccc1 (configuration not stated)	6	-8	0.72	7
CC(/C=C1\N=C(SCc2ccccc2)SC1=O)=C\c1ccccc1	·	·	1.6	·
Cn1nc(-c2ccccc2)c2nc3ccccc3nc21	92*[fluorescence artefact?]	8	-1.6	-11
Cc1ccc(-n2c(CNc3ccc(F)cc3)nnc2SCC(N)=O)cc1	-1	4	0.28	-5
SMILES	Rev-RRE block	LYP act	Pyk2 oligo antag	PTPN22 inh 2
COc1ccc(C2=CC(c3c(C)nn(-c4ccccc4)c3Cl)n3nnnc3N2)cc1OC (configuration not stated)	51*	-12	-1.7	11
C=CCNC(=S)N/N=C/c1ccc(-c2cc(Cl)ccc2Cl)o1	1	9	-3.4*	-4
Clc1ccc(C2=C3CCCCn4c(-c5ccccc5)c[n+](c43)C2)cc1	11	-24	0.55	26*
CCCCCn1c(N2CCOCC2)nc2c1c(=O)n(CC(N)=O)c(=O)n2C	5	1	0.07	-4
S=c1[nH]nc(COc2ccccc2)n1/N=C/C(Cl)=C/c1ccccc1	-6	-26	0.72	28*
O=C1C(Nc2ccccc2)=C/C(=N/S(=O)(=O)c2cccs2)c2ccccc21	·	·	-3.8*	·
COc1cccc(-c2nnc3n2N=C(c2cc(OC)ccc2OC)CS3)c1	14	-8	-1.8	11
